Assay results gathered from unrelated publications.
Protocols differ between the studies behind these lines.
SIGMAR1: Sigma non-opioid intracellular receptor 1 (SIGMAR1, Homo sapiens, UniProt Q99720)
SLC10A1: Hepatic sodium/bile acid cotransporter (SLC10A1, Homo sapiens, UniProt Q14973)
HTR2A: 5-hydroxytryptamine receptor 2A (HTR2A, Homo sapiens, UniProt P28223)
PPO3: PPO3 (Agaricus bisporus, UniProt C7FF04)
OPRK1: Kappa-type opioid receptor (OPRK1, Homo sapiens, UniProt P41145)
SPHK1: Sphingosine kinase 1 (SPHK1, Homo sapiens, UniProt Q9NYA1)
CNR1: Cannabinoid receptor 1 (CNR1, Homo sapiens, UniProt P21554)
HRH4: Histamine H4 receptor (HRH4, Homo sapiens, UniProt Q9H3N8)

CCCn1nc(C(=O)N2CCCCC2)c2c1CCC(NCC1CCOCC1)C2 (stereo not shown)
Ki (SIGMAR1; ligand displacement; radioligand): > 10 µM

CC(C)C(=O)Nc1ccc([N+](=O)[O-])c(C(F)(F)F)c1
Ki (SLC10A1; transporter uptake; inhibitor): 113 µM

Cc1nc2n(c(=O)c1CCN)CCCC2
Ki (HTR2A; ligand displacement; radioligand; cell membranes): > 10 µM

C[C@@H]1Cc2ccccc2N1C(=O)NCCCCN(C)[C@@H]1Cc2cccc3[nH]c(=O)n(c23)C1
Ki (HTR2A; ligand displacement; radioligand): 2.71 µM

CC[C@H](C)[C@H](NC(=O)[C@H](CCC(=O)O)NC(=O)[C@H](CC(=O)O)NC(=O)CNC(=O)[C@H](CC(C)C)NC(=O)[C@H](CCCNC(=N)N)NC(=O)[C@H](CCCNC(=N)N)NC(=O)[C@H](CC(C)C)NC(=O)CNC(=O)[C@H](CCC(N)=O)NC(=O)[C@@H](NC(=O)[C@H](CCSC)NC(=O)[C@H](Cc1c[nH]c2ccccc12)NC(=O)[C@@H](NC(=O)[C@H](CCC(=O)O)NC(=O)[C@@H]1CCCN1C(=O)[C@H](CCCNC(=N)N)NC(C)=O)[C@@H](C)CC)[C@@H](C)O)C(=O)N[C@@H](CC(N)=O)C(=O)N[C@@H](C)C(=O)N[C@@H](Cc1ccc(O)cc1)C(=O)N[C@@H](Cc1ccc(O)cc1)C(=O)N[C@@H](C)C(=O)N[C@@H](CCCNC(=N)N)C(N)=O
Ki (Bcl-2-like protein 1 (BCL2L1, Homo sapiens, UniProt Q07817); ligand displacement; FP): 2.4 µM

O[C@H]1[C@H](n2cnc3c(NC(C4CCCCC4)C4CCCCC4)nc(Cl)nc32)[C@H]2C[C@@]2(CF)[C@H]1O
Ki (HTR2A; ligand displacement; radioligand): 7 µM

Nc1nc(N)c(N=Nc2ccccc2[N+](=O)[O-])c(N)n1
Ki (PPO3; enzyme activity; inhibitor): 5.66 µM

CCCn1nc(C(=O)N2CCCCC2)c2c1CCC(N(C)Cc1ccc(F)cc1)C2 (stereo not shown)
Ki (SIGMAR1; ligand displacement; radioligand): > 10 µM

CNc1nc(C#Cc2ccc(Cl)s2)nc2c1ncn2[C@@H]1O[C@H](C(=O)OC)[C@@H](O)[C@H]1O
Ki (OPRK1; cell-free assay): > 10 µM

CCCn1nc(C(=O)N2CCCCC2)c2c1CCC(N1CCC(c3ccncc3)CC1)C2 (stereo not shown)
Ki (SIGMAR1; ligand displacement; radioligand): > 10 µM

COc1cc2c(cc1OC)CN(CCCCn1ccc3c(OC)cccc31)C2
Ki (SIGMAR1; ligand displacement; radioligand; cell membranes): 0.149 µM

CCOC(=O)[C@@]12C[C@@H]1[C@@H](n1cnc3c(NC)nc(C#Cc4ccc(Cl)s4)cc31)[C@H](O)[C@@H]2O
Ki (OPRK1; cell-free assay): > 10 µM

N=C(N)N1CCC[C@H]1c1nc(-c2ccc(CCc3ccc(C(F)(F)F)cc3)c(C(F)(F)F)c2)no1
Ki (SPHK1; enzyme activity; inhibitor): 9 µM

CCCn1nc(C(=O)N2CCCCC2)c2c1CCC(NCc1ccc(S(N)(=O)=O)cc1)C2 (stereo not shown)
Ki (SIGMAR1; ligand displacement; radioligand): > 10 µM

CNC(=O)[C@@]12C[C@@H]1[C@@H](n1cnc3c(NC)nc(C#Cc4ccc(Br)s4)nc31)[C@H](O)[C@@H]2O
Ki (OPRK1; cell-free assay): > 10 µM

CC(=O)Nc1ccc(N=Nc2c(N)nc(N)nc2Cl)cc1
Ki (PPO3; enzyme activity; inhibitor): 7.84 µM

CCCn1nc(C(=O)N2CCCCC2)c2c1CCC(NCCNC(=N)N)C2 (stereo not shown)
Ki (SIGMAR1; ligand displacement; radioligand): > 10 µM

Cc1ccc(N=Nc2c(N)nc(N)nc2Cl)cc1
Ki (PPO3; enzyme activity; inhibitor): 5.87 µM

Cc1ccc(CN(C)CC(=O)N2CCCN(Cc3ccc(Cl)cc3)CC2)c(Cl)c1
Ki (OPRK1; cell-free assay): 7.59 µM

O[C@@H]1[C@H](O)[C@@H]2C[C@@H]2[C@H]1n1cnc2c(NCCc3ccccc3)nc(C#Cc3ccccc3Cl)nc21
Ki (OPRK1; cell-free assay): > 10 µM

CCCCN1CCC(COC(=O)c2ccc(N)c(OCF)c2)CC1
Ki (HTR2A; cell-free assay; radioligand): > 10 µM

CNC(=O)[C@@]12C[C@@H]1[C@@H](n1cnc3c(NC)nc(C#Cc4ccccc4Cl)nc31)[C@H](O)[C@@H]2O
Ki (OPRK1; cell-free assay): > 10 µM

CCCC[C@H](NC(=O)[C@H](C)c1c(C)[nH]c2ccc(O)cc12)c1ncc(-c2cc3ccccc3nc2OC)[nH]1
Ki (CNR1; cell-free assay): 7.28 µM

CNC(=O)[C@@]12C[C@@H]1[C@@H](n1cnc3c(NCc4cccc(Cl)c4)nc(C#Cc4ccccc4)nc31)[C@H](O)[C@@H]2O
Ki (OPRK1; cell-free assay): > 10 µM

Cc1nc[nH]c(=O)c1CCN1CCC(c2noc3cc(F)ccc23)CC1
Ki (HTR2A; ligand displacement; radioligand; cell membranes): 0.00186 µM

CS(=O)(=O)CCNCc1ccc(-c2ccc3ncnc(Nc4ccc(OCc5cccc(F)c5)c(Cl)c4)c3c2)o1
Ki (SLC10A1; transporter uptake; inhibitor): 285 µM

Cn1cc(-c2ccncc2)c(-c2ccc(OCc3ccc4ccccc4n3)cc2)n1
Ki (Vesicular acetylcholine transporter (SLC18A3, Homo sapiens, UniProt Q16572); ligand displacement; radioligand): > 1 µM

O=C(c1cccc(/N=N/c2cccc(OCCCN3CCCCC3)c2)c1)N1CCCC1
Ki (HRH4; ligand displacement; radioligand): > 10 µM

COc1ccc(N=Nc2c(N)nc(N)nc2Cl)cc1
Ki (PPO3; enzyme activity; inhibitor): 7.05 µM

CCCn1nc(C(=O)N2CCCCC2)c2c1CCC(NCCCN1CCCC1=O)C2 (stereo not shown)
Ki (SIGMAR1; ligand displacement; radioligand): > 10 µM

CNc1nc(C#Cc2ccccc2)nc2c1ncn2[C@H]1[C@H](O)[C@H](O)[C@@H]2C[C@@H]21
Ki (OPRK1; cell-free assay): > 10 µM

COc1ccc2c(ccn2CCCCN2Cc3cc(OC)c(OC)cc3C2)c1
Ki (SIGMAR1; ligand displacement; radioligand; cell membranes): 0.19 µM

COc1ccccc1N1CCN(C/C=C/CNC(=O)c2cc3cc(OCCOCCF)ccc3[nH]2)CC1
Ki (SIGMAR1; cell-free assay): > 10 µM

[H]/N=C(\N)N1CCC[C@H]1c1nc(-c2ccc(OCC=Cc3ccc(C(F)(F)F)cc3)c(C(F)(F)F)c2)no1
Ki (SPHK1; enzyme activity; inhibitor): 12 µM

O[C@@H]1[C@H](O)[C@@H]2C[C@@H]2[C@H]1n1cnc2c(NCc3cccc(Cl)c3)nc(C#Cc3ccc(F)c(F)c3)nc21
Ki (OPRK1; cell-free assay): > 10 µM

CC(=O)Nc1ccc(N=Nc2c(N)nc(N)nc2N)cc1
Ki (PPO3; enzyme activity; inhibitor): 4.98 µM

CCOC(=O)[C@](CC)(CCCS(=O)(=O)CCOCCOCCNC(=O)OC(C)(C)C)NC(=O)c1ccc(C2CC2)c(Cc2ccc(F)cc2)n1
Ki (CNR1; ligand displacement; radioligand; cell membranes): 0.19 µM

O=C1NC(=O)C(c2ccccc2)(c2ccc(OCCCN3CCCCC3)cc2)N1 (stereo not shown)
Ki (HRH4; ligand displacement; radioligand; cell membranes): > 100 µM

Cc1nc2n(c(=O)c1CCN1CCCCC1)CCCC2
Ki (HTR2A; ligand displacement; radioligand; cell membranes): ~5 µM

Cc1ccc(C(C)C)cc1NC(=O)COC(=O)c1ccc(O)cc1O
Ki (PPO3; enzyme activity; inhibitor): 0.188 µM
